Our source for the Activity values is ChEMBL document CHEMBL1156682, “Synthesis and antioxidant activity evaluation of new hexahydropyrimido[5,4-c]quinoline-2,5-diones and 2-thioxohexahydropyrimido[5,4-c]quinoline-5-ones obtained by Biginelli reaction in two steps” (Eur J Med Chem, 2008).

Type in all cases: functional
Assay [1] relates to Radical scavenging activity. The experiment in a line: Antioxidant activity assessed as DPPH radical scavenging activity at 100 uM/L after 2 hrs. The method in brief: (§1)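 DPPH radical scavenging read as absorbance at 517 nm. %RSA = [(A_DPPH − A_S)/A_DPPH] × 100, where A_S is absorbance with compound added at a given level and A_DPPH is absorbance of DPPH solution alone. Mean of three independent samples per compound.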
For orientation: DPPH is a stable violet radical that fades when it is reduced.

In assay [2] the test system is Radical scavenging activity. The experiment in a line: Antioxidant activity assessed as DPPH radical scavenging activity at 50 uM/L after 2 hrs. The method in brief:
as §1

Assay [3] relates to Radical scavenging activity. In words: Antioxidant activity assessed as DPPH radical scavenging activity at 150 uM/L after 2 hrs. The method in brief: as §1
The nature of assay [4]: Antioxidant activity assessed as hydroxyl radical scavenging activity at 200 uM/L after 2 hrs. The method in brief:
(§2)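 Hydroxyl radical scavenging by benzoic acid hydroxylation, with OH· generated by Fenton reaction. Sample was mixed with phosphate buffer (pH 7.4, 0.1 mol), then H2O2 solution (10 mmol) was added, and the mixture was incubated at 37 °C for 2 h. Fluorescence of the hydroxylated benzoic acid was read at excitation 305 nm, emission 407 nm.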

The subject of assay [5] is Radical scavenging activity. In words: Antioxidant activity assessed as DPPH radical scavenging activity at 250 uM/L after 2 hrs. The gist of the method:
as §1

In assay [6] the test system is Radical scavenging activity. In words: Antioxidant activity assessed as DPPH radical scavenging activity at 200 uM/L after 2 hrs. The gist of the method: as §1
Assay [7] in a line: Antioxidant activity assessed as hydroxyl radical scavenging activity at 20 uM/L after 2 hrs. The method in brief:
as §2

The nature of assay [8]: Antioxidant activity assessed as hydroxyl radical scavenging activity at 50 uM/L after 2 hrs. The gist of the method: as §2
Assay [9] can be described thus: Antioxidant activity assessed as hydroxyl radical scavenging activity at 100 uM/L after 2 hrs. The method in brief: as §2
Assay [10] in a line: Antioxidant activity assessed as hydroxyl radical scavenging activity at 150 uM/L after 2 hrs. The method in brief: as §2

With `CCN1C(=O)NC2C(=C1C)C(=O)Nc1ccccc12` (stereo not given), the Activity is 4.8% in [1]; 3.4% in [2]; 6.7% in assay [3]; 89.1% in [4]; 10.5% in assay [5]; 9.1% in assay [6]. Further, the Activity in [7] worked out at 58.1%; in assay [8], 70.9%; in [9], 81.1%; in assay [10], 86.5%.
For `CC1=C2C(=O)Nc3cccc(F)c3C2NC(=S)N1C` (stereo not given), the Activity was 8.6% in assay [1]; 3.3% in assay [2]; 12.4% in [3]; 83.3% in assay [4]; 25.4% in [5]; 17.4% in assay [6]. The Activity in assay [7] was 70.6%; in [8] it was 78.8%; in [9] it was 80.2%; in assay [10] it was 81.5%.
With `CCN1C(=O)NC2C(=C1C)C(=O)Nc1c(Cl)cccc12` (stereo not given), the Activity in assay [1] is 2.3%; in [2] it was 1.9%; in assay [3], 4.3%; in [4], 86.7%; in assay [5], 11.8%; in [6], 8.1%. Besides, the Activity in assay [7] was found to be 63.8%; in [8], 74.1%; in [9], 80.6%; in assay [10], 84.4%.
`CC1=C2C(=O)Nc3c(Cl)cccc3C2NC(=O)N1C` (stereo not given): the Activity was determined as 5.4% in assay [1]; 3.1% in assay [2]; 10.2% in assay [3]; 89.2% in assay [4]; 17.4% in assay [5]; 16.2% in assay [6]. Besides, the Activity in assay [7] worked out at 66%; in assay [8] it was 77.3%; in [9], 82.9%; in assay [10] it was 87.3%.
In the case of `CC1=C2C(=O)Nc3ccccc3C2NC(=S)N1C` (stereo not given), the Activity in assay [1] came to 8.2%; in assay [2], 4%; in assay [3], 14.1%; in [4], 88.2%; in assay [5] it was 26.2%; in [6] it was 17.9%. In addition, the Activity was determined as 56.3% in [7], 69.4% in assay [8], 77.2% in [9] and 82.3% in [10].
As to `CC1=C2C(=O)Nc3cc(Cl)ccc3C2NC(=S)N1C` (stereo not given), the Activity in assay [1] is 11.2%; in assay [2] it was 9.5%; in assay [3], 17.8%; in assay [4], 90.2%; in assay [5], 30.6%; in [6], 23.8%. For the same molecule, the Activity in assay [7] was 68.7%; in assay [8] it was 76.5%; in assay [9], 87.5%; in assay [10], 88.5%.
Consider `CC1=C2C(=O)Nc3cccc(Cl)c3C2NC(=O)N1C` (stereo not given), for which the Activity in [1] amounted to 2.1%; in assay [2] it was 1.5%; in assay [3], 5%; in assay [4], 83.3%; in assay [5], 7.6%; in assay [6] it was 5.4%. Further, the Activity amounted to 67.1% in assay [7], 72.8% in [8], 80.9% in assay [9] and 83.2% in assay [10].
Take `CCN1C(=O)NC2C(=C1C)C(=O)Nc1cccc(F)c12` (stereo not given): the Activity in assay [1] was determined as 4.6%; in [2], 3%; in assay [3], 6%; in assay [4] it was 83.1%; in assay [5], 9.8%; in assay [6], 8.7%. The Activity in assay [7] worked out at 12.5%; in [8], 58.4%; in assay [9], 72.4%; in [10], 80.2%.
For `CC1=C2C(=O)Nc3ccccc3C2NC(=O)N1C` (stereo not given), the Activity in assay [1] turned out to be 6.6%; in assay [2], 2.5%; in assay [3] it was 9.1%; in [4], 89.7%; in [5], 12%; in assay [6] it was 9.8%. Further, the Activity came out at 58.4% in [7], 71.8% in assay [8], 80.8% in [9] and 83.7% in [10].
As for `CC1=C2C(=O)Nc3cccc(Cl)c3C2NC(=S)N1C` (stereo not given), the Activity in [1] is 8.2%; in assay [2], 7.7%; in assay [3], 9.5%; in [4] it was 92.3%; in assay [5], 24.9%; in [6] it was 15.3%. Moreover, the Activity was determined as 68% in assay [7], 82.7% in assay [8], 87.4% in assay [9] and 89.8% in [10].
